Tests used:
[1] = target: Metallo beta-lactamase (Pseudomonas aeruginosa) (UniProt Q6TUJ4); test: Inhibition of Pseudomonas aeruginosa 101/1477 metallo beta lactamase IMP1 expressed in Escherichia coli assessed as residual enzyme activity at 100 uM in absence of zinc
[2] = target: Metallo beta-lactamase (Pseudomonas aeruginosa) (UniProt Q6TUJ4); test: Inhibition of Pseudomonas aeruginosa 101/1477 metallo beta lactamase IMP1 expressed in Escherichia coli assessed as residual enzyme activity at 100 uM in presence of zinc chloride
Method in brief: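 IMP-1 at 0.03–0.7 nM was preincubated 30 min at room temperature with 100 μM inhibitor in 20 mM HEPES pH 7.0 with 20 μg/ml BSA plus 100 μM ZnCl2. The reaction was then started with 100 μM imipenem. The initial rate of three samples was taken as mean percent of the rate without inhibitor ± SD.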

[3] = test system: Bacillus cereus; test: Inhibition of Bacillus cereus metallo beta lactamase Bc2 assessed as residual enzyme activity at 100 uM
[4] = Inhibition of metallo beta lactamase VIM2 assessed as residual enzyme activity at 100 uM
[5] = Inhibition of metallo beta lactamase VIM4 assessed as residual enzyme activity at 100 uM
[6] = target: Beta-lactamase L1 (Stenotrophomonas maltophilia) (UniProt P52700); test: Inhibition of Stenotrophomonas maltophilia metallo beta lactamase L1 assessed as residual enzyme activity at 100 uM
[7] = test system: Fluoribacter gormanii; test: Inhibition of Legionella gormani beta lactamase metallo FEZ1 expressed in Escherichia coli assessed as residual enzyme activity at 100 uM
Method in brief: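 Purified enzyme (0.03–0.7 nM) in 20 mM HEPES pH 7.0 with 20 μg/ml BSA was preincubated 30 min at room temperature with 100 μM inhibitor, diluted from 10 mM DMSO stock. Nitrocefin (100 μM) was then added and the initial hydrolysis rate measured. Residual activity is the mean (±SD) of three samples as percent of the uninhibited rate.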

[8] = target: Beta-lactamase (Aeromonas hydrophila) (UniProt Q44079); test: Ratio of Kcat to Km for Aeromonas hydrophila beta lactamase CphA at pH 7.0
Method in brief: (§1)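 Wild-type CphA kinetics with imipenem as substrate, measured in a mixed buffer adjusted to the stated pH with HCl or NaOH. The buffer held 40 mM sodium acetate, 20 mM each of cacodylate, MOPS, TAPS, CHES and CAPS, and 20 μg/ml BSA. Runs were at 30°C in thermostatted cells. Km and kcat came from initial rates. At pH 10 only kcat/Km was taken, because imipenem hydrolyses spontaneously.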

[9] = target: Beta-lactamase (Aeromonas hydrophila) (UniProt Q44079); test: Ratio of Kcat to Km for Aeromonas hydrophila beta lactamase CphA at pH 8.0; method in brief: as §1
[10] = target: Beta-lactamase (Aeromonas hydrophila) (UniProt Q44079); test: Ratio of Kcat to Km for Aeromonas hydrophila beta lactamase CphA at pH 9.0; method in brief: as §1
[11] = target: Beta-lactamase (Aeromonas hydrophila) (UniProt Q44079); test: Ratio of Kcat to Km for Aeromonas hydrophila beta lactamase CphA at pH 10.0; method in brief: as §1

Sequence of Beta-lactamase L1 (Stenotrophomonas maltophilia) (P52700 34-290 limits assumed): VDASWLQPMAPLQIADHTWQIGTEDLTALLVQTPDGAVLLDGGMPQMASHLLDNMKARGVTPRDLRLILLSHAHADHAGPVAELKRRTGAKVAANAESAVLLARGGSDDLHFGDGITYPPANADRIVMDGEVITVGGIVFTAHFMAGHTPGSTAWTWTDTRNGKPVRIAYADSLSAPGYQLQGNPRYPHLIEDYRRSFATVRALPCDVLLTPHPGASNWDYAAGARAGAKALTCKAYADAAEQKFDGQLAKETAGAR
Sequence of Metallo beta-lactamase (Pseudomonas aeruginosa) (Q6TUJ4 as listed by the source): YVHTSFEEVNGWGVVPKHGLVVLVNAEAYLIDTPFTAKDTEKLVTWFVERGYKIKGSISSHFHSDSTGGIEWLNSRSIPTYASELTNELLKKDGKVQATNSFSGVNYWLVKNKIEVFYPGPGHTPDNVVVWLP
Sequence of Beta-lactamase (Aeromonas hydrophila) (Q44079 as listed by the source): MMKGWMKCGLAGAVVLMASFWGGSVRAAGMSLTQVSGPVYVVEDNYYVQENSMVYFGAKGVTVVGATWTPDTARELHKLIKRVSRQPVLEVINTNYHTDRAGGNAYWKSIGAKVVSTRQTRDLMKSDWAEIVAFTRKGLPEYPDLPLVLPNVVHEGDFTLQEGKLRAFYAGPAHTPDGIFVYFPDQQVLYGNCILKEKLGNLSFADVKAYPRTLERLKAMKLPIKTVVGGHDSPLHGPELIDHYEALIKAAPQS

SMILES	Activity [1] [%]	Activity [2] [%]	Activity [3] [%]	Activity [4] [%]	Activity [5] [%]	Activity [6] [%]	Activity [7] [%]	Ratio [8] [µM⁻¹ s⁻¹]	Ratio [9] [µM⁻¹ s⁻¹]	Ratio [10] [µM⁻¹ s⁻¹]	Ratio [11] [µM⁻¹ s⁻¹]
O=C(O)c1cccc(C(=O)O)n1	2	72	95	96	88	92	77				
O=C(O)c1ccccn1	31	54	95	80	59	29	62				
O=C(O)c1ccnc(C(=O)O)c1	94	78	97	98	90	78	65				
CC(O)[C@H]1C(=O)N2C(C(=O)O)=C(SCCNC=N)C[C@H]12 (single isomer, unassigned)								1.8	1.7	0.78	0.44
O=C(O)c1cccnc1C(=O)O	89	67	98	106	73	93	62				
O=C(O)c1ccc(C(=O)O)nc1	99	81	99	97	97	94	80				
O=C(O)c1ccncc1C(=O)O	91	88	97	92	100	97	93				
